The nature of test [1]: Glutathione peroxidase-like activity at 10x(E -2) M concentration as NADP+/L/min. Type of test: functional.
Test [2] can be described thus: Glutathione peroxidase-like activity in relation to Ebselen glutathione peroxidase-like activity. Type of test: functional. Also noted: concentration or dose not given beside the values.
The species named for test [3] is Mus musculus. As to the kind of experiment: Glutathione peroxidase-like activity at 10x(E -4) M concentration measured as NADP+/L/min. The test is classed as functional.
Test [4] can be described thus: Glutathione peroxidase-like activity at 10x(E -3) M concentration as NADP+/L/min. Type of test: functional.
Test [5] concerns Murine-murine hybridoma (mark 3). In words: (§1) Antioxidative property against stable murine-murine hybridoma (Mark 3) cell line. The test is classed as functional.
Test [6] in a line: Glutathione peroxidase-like activity in relative to Ebselen glutathione peroxidase-like activity. Type of test: functional. Details: concentration or dose not given beside the values. The method in brief:
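Glutathione peroxidase-like activity by the Paglia and Valentine method. Compound solution (100 µL) was added to phosphate buffer, pH 7, with H2O2 and GSH (1.5 × 10-1 M stock in 0.01 M HCl). NADP+ formation was read at 340 nm and expressed as µmol NADP+/L/min. Blanks checked direct NADPH oxidation by compounds. Ebselen was run as the reference.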

Test [7] is filed under the species Mus musculus. The description is as §1. The test is classed as functional.
Test [8] is filed under the species Mus musculus. In words: Antioxidative property against stable murine-murine hybridoma (Mark 3) cell line; no effect. The test is classed as functional, organism-based.
The species named for test [9] is Mus musculus. In words: Antioxidative property against stable murine-murine hybridoma (Mark 3) cell line; fluorescence at 488 nm. The test is classed as functional, organism-based.
Test [10] in a line: Glutathione peroxidase-like activity at 10x(E -4) M concentration as NADP+/L/min; traces. The test is classed as functional.
Test [11] can be described thus: Glutathione peroxidase-like activity at 10x(E -2) M concentration. The test is classed as functional.

The source made the active and inactive calls. No cut-off for these calls is given here.

With `CCOC(=O)c1cc2ccc3c(c4ccccc4n3C)c2o1`, the Activity amounted to 53 µM in test [1], 5% in test [2], 33 µM/min in the test filed under Mus musculus [3] and 15 µM in test [4]. In test [5], this molecule yielded an Effective molarity of 0.0001 M l-1.
With `COC(=O)c1cc2ccc3c(c4ccccc4n3C)c2[se]1`, the Activity in test [1] is 104 µM; in the test filed under Mus musculus [3], 29 µM/min; in test [4], 31 µM; in test [6] it was 10%. The molecule also showed an Effective molarity in [5] of 1e-05 M l-1.
For `c1ccc2c(c1)[nH]c1c2ccc2ccsc21`, the Activity in [1] was 25 µM; in the test filed under Mus musculus [3], 27 µM/min; in test [4], 20 µM; in test [6], 2%. This molecule returned an Effective molarity in [5] of 1e-05 M l-1.
As to `COc1cccc2c1C(=O)c1[nH]c3ccccc3c1-2`, the Activity in test [1] was determined as 369 µM; in [2] it was 35%; in the test listed under Mus musculus [3], 20 µM/min; in [4], 29 µM. In the test filed under Mus musculus [7], this molecule displayed an Effective molarity of 1e-06 M l-1.
As to `CCOC(=O)c1sc(SC)c2c1ccc1c3cc(OC)ccc3[nH]c12`, the Activity in test [1] is 151 µM; in test [2], 14%; in the test filed under Mus musculus [3], 26 µM/min; in test [4], 9 µM.
In the case of `COc1ccc2[nH]c3c(c2c1)-c1cccc(OC)c1C3=O`, the Activity was determined as 58 µM in [1], 6% in [2], 11 µM/min in the test listed under Mus musculus [3] and 26 µM in test [4]. The Effective molarity in [5] is reported as 1e-05 M l-1.
As to `COc1ccc2[nH]c3c(ccc4ccsc43)c2c1`, the Activity in [1] is 60 µM; in test [2], 6%; in the test listed under Mus musculus [3] it was 4 µM/min; in test [4] it was 22 µM.
Turning to `c1ccc2c(c1)[nH]c1c3ccsc3ccc21`, the Activity was found to be 60 µM in test [1], 26 µM/min in the test filed under Mus musculus [3], 25 µM in test [4] and 6% in [6]. In addition, the Effective molarity in test [5] is on record as 1e-05 M l-1.
For `CS(=O)(=O)n1c2c(c3ccccc31)-c1nn[se]c1CC2` the same measures were 140 µM, 31 µM/min, 33 µM, 13% and 0 M l-1.
Turning to `c1ccc2c(c1)[nH]c1c2ccc2[se]nnc21`, the Activity in [1] was found to be 51 µM; in the test filed under Mus musculus [3], 20 µM/min; in test [4], 31 µM; in [6], 5%. Moreover, the NE result in the test listed under Mus musculus [8] was “inactive”.
Take `CCOC(=O)c1sc(SC)c2c1ccc1c3ccccc3[nH]c12`: the Effective molarity result in the test filed under Mus musculus [9] is listed as “fluorescence at 488 nm”. Moreover, the Activity in test [1] was 133 µM; in [2] it was 13%; in test [4] it was 38 µM; in test [10], “traces”.
`Cn1cnc2c3[nH]c4ccccc4c3ccc21`: the Activity in [1] was 42 µM; in test [2], 4%; in the test filed under Mus musculus [3], 29 µM/min; in test [4], 20 µM. Moreover, the Effective molarity in [5] is 1e-05 M l-1.
`CS(=O)(=O)n1c2ccccc2c2c3nn[se]c3ccc21`: the Activity in [1] was determined as 46 µM; in the test listed under Mus musculus [3], 29 µM/min; in [4], 33 µM; in test [6] it was 4%. In test [5], the Effective molarity was 0.0001 M l-1.
In the case of `CCOC(=O)c1c2[nH]c3ccccc3c2cc2nc(C)sc12`, the Activity was determined as 506 µM in [1], 48% in test [2], 33 µM/min in the test filed under Mus musculus [3] and 46 µM in test [4]. The same molecule returned an Effective molarity in [5] of 1e-05 M l-1.
Regarding `CCOC(=O)c1c2[nH]c3ccc(OC)cc3c2cc2nc(C)sc12`, the Activity in [1] came to 215 µM; in test [2], 21%; in the test filed under Mus musculus [3], 40 µM/min; in [4], 58 µM. In [5], the Effective molarity is 1e-05 M l-1.
Regarding `COc1ccc2[nH]c3c4ccsc4ccc3c2c1`, the Activity in [1] came out at 47 µM; in test [2] it was 4%; in the test filed under Mus musculus [3], 13 µM/min; in test [4], 20 µM. The molecule further showed an Effective molarity in test [5] of 1e-06 M l-1.
Consider `O=c1c2ccccc2[se]n1-c1ccccc1` [EBSELEN], for which the Activity in test [1] was 1050 µM; in test [4], 111 µM; in test [6], 100%. The molecule further yielded an Effective molarity in test [5] of 1e-05 M l-1.
With VITAMIN E, the Activity in test [1] was found to be 20 µM; in test [2], 2%; in the test filed under Mus musculus [3] it was 15 µM; in [4] it was 33 µM. The molecule also had an Effective molarity in test [5] of 1e-10 M l-1.
Regarding `CCOC(=O)c1cc2ccc3c(c4ccccc4n3C)c2s1`, in test [2], the Activity was found to be 11%. In test [5], this molecule had an Effective molarity of 0.0001 M l-1.
As to `Cc1nc2ccc3[nH]c4ccccc4c3c2s1`, the Activity is 93 µM in [1], 9% in test [2], 20 µM/min in the test filed under Mus musculus [3] and 29 µM in test [4].
With `COc1ccc2[nH]c3ccc4nc(C)sc4c3c2c1`, the Activity in test [11] is 64 µM; in test [2] it was 6%; in the test filed under Mus musculus [3], 33 µM/min; in test [4], 35 µM.
In the case of `CS(=O)(=O)n1c2c(c3ccccc31)CCc1[se]nnc1-2`, the Activity in test [1] amounted to 246 µM; in the test filed under Mus musculus [3] it was 18 µM/min; in [4] it was 31 µM; in [6] it was 23%. Besides, the Effective molarity in test [5] is given as 0.0001 M l-1.
For the molecule `c1ccc2c3c([nH]c2c1)-c1ccsc1SC3`, the Activity was found to be 75 µM in [1], 44 µM/min in the test listed under Mus musculus [3], 71 µM in test [4] and 7% in test [6]. Moreover, in test [5], the Effective molarity was determined as 1e-05 M l-1.
